Values after ≈ are worked out from the molar mass of the structure shown. Active and inactive are the calls of the source. The calls are words filed in the database; no cut-off is given here.
Assays:
Streptococcus pneumoniae = assay: Antibacterial activity against Streptococcus pneumoniae NCTC 7466 by CLSI M100-S13 method; assay type: functional; details: NCTC7466
Summary of the method: (§1)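 Broth MICs were run per CLSI guidelines. Compounds were dissolved in DMSO at 2% final concentration, and 2% DMSO alone served as the control.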

Helicobacter pylori [1] = assay: Antibacterial activity against HefC-deficient Helicobacter pylori ARHp80 by CLSI M100-S13 method; assay type: functional
Summary of the method: (§2)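 MICs for H. pylori, C. coli and C. jejuni were determined by a previously described susceptibility method. Compounds were in DMSO at 2% final, and 2% DMSO served as the control.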

Enterococcus faecium = assay: Antibacterial activity against Enterococcus faecium ATCC 19434 by CLSI M100-S13 method; assay type: functional; summary of the method: as §1
Helicobacter pylori [2] = assay: Antibacterial activity against Helicobacter pylori SS1 by CLSI M100-S13 method; assay type: functional; summary of the method: as §2
Haemophilus influenzae = assay: Antibacterial activity against Haemophilus influenzae ATCC 51907 by CLSI M100-S13 method; assay type: functional; summary of the method: as §1
Staphylococcus aureus = assay: Antibacterial activity against Staphylococcus aureus by CLSI M100-S13 method; assay type: functional; summary of the method: as §1
Escherichia coli = assay: Antibacterial activity against Escherichia coli by CLSI M100-S13 method; assay type: functional; summary of the method: as §1
Moraxella catarrhalis = assay: Antibacterial activity against Moraxella catarrhalis ATCC 43617 by CLSI M100-S13 method; assay type: functional; summary of the method: as §1
Helicobacter pylori [3] = assay: Antibacterial activity against Helicobacter pylori ARHp80 by CLSI M100-S13 method; assay type: functional; summary of the method: as §2
[4] = molecular target: T1, Glutamate racemase (Helicobacter pylori (strain ATCC 700392 / 26695) (Campylobacterpylori)) (UniProt P56068); assay: Inhibition of MurI in flaA mutant Helicobacter pylori Hp80.2 overexpressing MurI gene assessed as microbial growth inhibition by CLSI M100-S13 method
T1 sequence (whole entry): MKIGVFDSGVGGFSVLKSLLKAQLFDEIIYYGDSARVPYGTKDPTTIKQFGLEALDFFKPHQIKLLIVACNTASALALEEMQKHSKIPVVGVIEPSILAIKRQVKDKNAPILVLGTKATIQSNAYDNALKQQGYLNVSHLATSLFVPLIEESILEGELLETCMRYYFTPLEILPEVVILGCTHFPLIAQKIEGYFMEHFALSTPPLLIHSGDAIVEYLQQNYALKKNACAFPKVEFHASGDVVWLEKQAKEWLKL
Summary of the method: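 MIC against H. pylori Hp80.2, a strain built in the wild-type ARHp80 background by replacing flaA with a murI expression construct (pSM116) so that flaA-promoter-driven MurI is overexpressed, confirmed by PCR, sequencing and Western blot. The comparison strain is isogenic Hp80.1, which carries the empty construct. Compounds were dissolved in DMSO, 2% final, with 2% DMSO as control.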

Helicobacter pylori [5] = assay: Induction of morphological changes in Helicobacter pylori by phase contrast microscopy; assay type: functional, organism-based
Summary of the method: (§3)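 H. pylori was grown at 37°C in brucella broth with 5% fetal calf serum under microaerophilic gas (5% O2, 10% CO2, 85% N2), then examined for cell shape by phase-contrast microscopy.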

Campylobacter jejuni = assay: Antibacterial activity against Campylobacter jejuni ATCC 33560 by CLSI M100-S13 method; assay type: functional; summary of the method: as §2
[6] = test system: Fusobacterium necrophorum; assay: Antibacterial activity against Fusobacterium necrophorum clinical isolate by CLSI M100-S13 method; assay type: functional
Summary of the method: (§4)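 Anaerobic MICs run by CLSI broth microdilution guidelines for Bacteroides fragilis. Compounds were dissolved in DMSO at 2% final in all wells, and 2% DMSO served as the solvent control.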

Lactobacillus jensenii = assay: Antibacterial activity against Lactobacillus jensenii clinical isolate by CLSI M100-S13 method; assay type: functional
Bacteroides fragilis = assay: Antibacterial activity against Bacteroides fragilis ATCC 25285 by CLSI M11-S13 broth microdilution method; assay type: functional; summary of the method: as §4
[7] = molecular target: T1, Glutamate racemase (Helicobacter pylori (strain ATCC 700392 / 26695) (Campylobacterpylori)); assay: Inhibition of MurI in Helicobacter pylori assessed as morphological change at 2 times MIC by phase contrast microscopy; summary of the method: as §3
[8] = test system: Bacteroides thetaiotaomicron; assay: Antibacterial activity against Bacteroides thetaiotaomicron clinical isolate by CLSI M100-S13 method; assay type: functional; summary of the method: as §4
[9] = test system: Prevotella melaninogenica; assay: Antibacterial activity against Prevotella melaninogenica clinical isolate by CLSI M100-S13 method; assay type: functional; summary of the method: as §4
Fusobacterium mortiferum = assay: Antibacterial activity against Fusobacterium mortiferum clinical isolate by CLSI M100-S13 method; assay type: functional; summary of the method: as §4
Campylobacter coli = assay: Antibacterial activity against Campylobacter coli ATCC 33559 by CLSI M100-S13 method; assay type: functional; summary of the method: as §2
Clostridioides difficile = assay: Antibacterial activity against Clostridium difficile clinical isolate by CLSI M100-S13 method; assay type: functional; summary of the method: as §4

Row | Compound | MIC (Streptococcus pneumoniae) [µg/mL] | MIC (Helicobacter pylori [1]) [µg/mL] | MIC (Enterococcus faecium) [µg/mL] | MIC (Helicobacter pylori [2]) [µg/mL] | MIC (Haemophilus influenzae) [µg/mL] | MIC (Staphylococcus aureus) [µg/mL] | MIC (Escherichia coli) [µg/mL] | MIC (Moraxella catarrhalis) [µg/mL] | MIC (Helicobacter pylori [3]) [µg/mL] | MIC [4] [µg/mL] | also measured
1 | CC(C)Cn1c(=O)n(C)c(=O)c2c(-c3ccncc3)n(Cc3cccc4ccccc34)nc21 | > 64 | 1 (≈ 2.28 µM) | > 64 | 4 (≈ 9.1 µM) | > 64 | > 64 | > 64 | > 64 | 4 (≈ 9.1 µM) | 8 (≈ 18.2 µM) | 
2 | C#CCn1c(=O)c2c(-c3cncn3C)n(Cc3ccnc4ccc(Cl)cc34)nc2n(CC2CC2)c1=O |  | 0.25 (≈ 0.5 µM) |  | 2 (≈ 4 µM) |  | > 64 | > 64 |  | 1 (≈ 2 µM) | 8 (≈ 16 µM) | 
3 | CONC(=O)c1cc(-c2c3c(=O)n(C)c(=O)n(CC4CC4)c3nn2Cc2c[nH]c3ccc(C)cc23)n(C)c1 | > 32 | 0.25 (≈ 0.485 µM) | > 32 | 16 (≈ 31 µM) | > 32 | > 64 | > 64 | > 32 | 16 (≈ 31 µM) |  | 
4 | CN(C)[C@@H]1C(O)=C(C(N)=O)C(=O)[C@@]2(O)C(O)=C3C(=O)c4c(O)cccc4[C@@](C)(O)[C@H]3C[C@@H]12 [TETRACYCLINE] |  | 0.015 (≈ 0.0338 µM) |  | 0.25 (≈ 0.563 µM) |  |  |  |  | 0.13 (≈ 0.293 µM) | 0.13 (≈ 0.293 µM) | Activity (Helicobacter pylori [5]): Active
5 | C#CCn1c(=O)c2c(-c3cc(C#N)cn3C)n(Cc3cc(C#N)nc4ccc(Cl)cc34)nc2n(CC2CC2)c1=O |  | 0.5 (≈ 0.911 µM) |  | 2 (≈ 3.64 µM) |  | > 64 | > 64 |  | 1 (≈ 1.82 µM) | > 64 | 
6 | Cn1cc([S+](C)[O-])cc1-c1c2c(=O)n(C)c(=O)n(CC3CC3)c2nn1Cc1ccnc2ccc(Cl)cc12 (configuration not stated) | > 64 | 0.25 (≈ 0.466 µM) | > 64 | 16 (≈ 29.8 µM) | > 64 | > 64 | > 64 | > 64 | 8 (≈ 14.9 µM) | 16 (≈ 29.8 µM) | 
7 | Cn1cc(C#N)cc1-c1c2c(=O)n(C)c(=O)n(CC3CC3)c2nn1Cc1ccnc2ccc(Cl)cc12 |  | 0.25 (≈ 0.5 µM) |  | 1 (≈ 2 µM) |  | > 64 | > 64 |  | 0.5 (≈ 1 µM) | 4 (≈ 8 µM) | MIC (Campylobacter jejuni): > 64 µg/mL; MIC [6]: > 64 µg/mL; MIC (Lactobacillus jensenii): > 64 µg/mL; MIC (Bacteroides fragilis): > 64 µg/mL; Activity [7]: Non-toxic; MIC [8]: > 64 µg/mL; MIC [9]: > 64 µg/mL; MIC (Fusobacterium mortiferum): > 64 µg/mL; MIC (Campylobacter coli): > 64 µg/mL; MIC (Clostridioides difficile): > 64 µg/mL
